# Bioassay records from PubChem BioAssay.
# An excerpt weighted towards active compounds, which were near 8.8% of everything screened.
# SF1 activator = activators of human nuclear receptor SF-1; Q13285; CHO-K1 Gal4-SF-1 LBD luciferase reporter; % increase over DMSO SF-1-specific signal; activation, % at 10 µM; hit rate 1.9% among 65,000; AID 522;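 active = activation above the mean activation of all tested compounds plus 3 SD, cut at about 50% in these data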
#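 Assay system: CHO-K1 cells co-transfected with Gal4 DBD–human SF-1 LBD, 5xGal4 luciferase reporter; doses: 10 µM only; incubation: 20 h compound exposure at 37 °C after 1 h cell settling; signal: luciferase light emission; evaluation: percent activation versus DMSO; repeats: one test per compound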
# M1 antagonist = M1 muscarinic receptor (rat) antagonism; P08482; CHO-M1 cells, Fluo-4 calcium, ACh EC80 antagonist mode; stronger effect = lower value; B-score at 10 µM; hit rate 3.4% among 64,000; AID 628;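 active = calcium fluorescence response, raw or row-and-column corrected B-score, differing from the plate sample mean either way at a set confidence level, mostly lower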
# S1P1 ag pot = activates or potentiates agonism at human S1P1 receptor; P21453; S1P1 CRE-bla cells, forskolin, beta-lactamase FRET, potentiator mode; S1P1 agonist co-added at EC20, 2 nM; 100% = saturating reference agonist, 0% = basal; activation, % at 9.5 µM; hit rate 0.57% among 56,000;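 active = activation above a cutoff set at the mean activation of all tested compounds plus 3 SD, cut at about 54% in these data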;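 note: forskolin at 4 µM as EC80 and the EC20 agonist is SEW2871; 100% = SEW2871 at its EC100 plus forskolin at EC80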
# Target sequence (P21453 whole entry, looked up): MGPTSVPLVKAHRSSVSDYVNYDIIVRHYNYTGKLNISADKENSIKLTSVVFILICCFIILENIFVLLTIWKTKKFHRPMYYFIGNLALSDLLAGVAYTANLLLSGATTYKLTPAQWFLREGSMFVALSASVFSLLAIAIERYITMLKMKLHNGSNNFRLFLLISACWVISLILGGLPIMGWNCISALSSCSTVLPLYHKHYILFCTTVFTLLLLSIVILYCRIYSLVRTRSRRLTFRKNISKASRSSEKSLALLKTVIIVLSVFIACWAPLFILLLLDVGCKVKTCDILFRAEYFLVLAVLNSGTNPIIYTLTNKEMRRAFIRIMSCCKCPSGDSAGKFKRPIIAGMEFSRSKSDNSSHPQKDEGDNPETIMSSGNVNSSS
# S1P3 agonist = agonists of human S1P3 receptor. Q99500. S1P3 NFAT-BLA reporter cells, agonism, FRET ratio; relative to 1 µM S1P, basal subtracted. activation, % at 4.5 µM. hit rate 0.1% among 60,000;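 active = activation above the screen-wide mean plus 3 SD, cut at about 4.5% in these data, passing the limit was not always enough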
#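 Material: Human S1P3 NFAT-BLA reporter CHO cells | Incubation: Overnight plating, 4 h compound 37 °C, 2 h substrate RT | Signal: FRET β-lactamase substrate fluorescence, excitation 405 nm, 460/535 nm emission ratio, background-subtracted | Compound: 4.5 µM final, single dose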
# RORa activator = activates the human nuclear receptor RORA. AID 560. CHO-K1 Gal4-RORA LBD luciferase reporter, luminescence; percent increase over mock-subtracted basal signal. activation, % at 10 µM. hit rate 1.5% among 65,000;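 active = activation above the mean of all tested compounds plus 3 SD, cut at about 49% in these data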;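 note: 0% = DMSO-treated RORA cells and 100% = added signal equal to DMSO minus mock-transfected cells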
# M1 agonist = agonists of M1 muscarinic receptor; CHO-M1 cells, Fluo-4 calcium fluorescence, agonist mode; stronger effect = higher value; B-score at 10 µM; hit rate 3% among 64,000;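 active = fluorescence rise, raw or as B-score row- and column-corrected plate score, outside the 99.7% band of its plate's samples, either direction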
# M1 ag confirm = confirmation of rat M1 muscarinic receptor agonists | CHO-M1 cells, Fluo-4 calcium fluorescence, agonist mode; actives lie on both sides | fluorescence change (max-min) at 10 µM | hit rate 19% among 1,700 | shares compounds with M1 agonist;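 active = fluorescence change differs from the solvent-only DMSO control mean at a set confidence level in both duplicate runs; inconclusive = differs from solvent-only control mean in just one of two runs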;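 note: an EC20 dose of acetylcholine follows compound addition during the same imaging run; raw fluorescence intensity difference in instrument units with no normalization to controls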
# M4 agonist ctr = rat M4 muscarinic agonism, M1 counter-screen | shares compounds with M1 agonist | CHO M4/Gqi5 cells, Fluo-4 calcium fluorescence, agonist mode; actives lie on both sides | fluorescence change (max-min) at 10 µM | hit rate 9% among 1,700 | AID 1741;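 active = fluorescence change differing from the plate's solvent-only control wells at 99.7% confidence in both duplicates, whether higher or lower; inconclusive = differs from solvent controls in only one of two duplicates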
# Starred values were filed as active, the others as inactive; u = inconclusive; x = not tested or not shown.
SMILES,SF1 activator,M1 antagonist,S1P1 ag pot,S1P3 agonist,RORa activator,M1 agonist,others
C[C@H]1CCC[C@H](O)CCCCCc2cc(O)cc(O)c2C(=O)O1,6,2.4*,25,-1,9,-0.13,
CCOC(=O)[C@]1(C#N)[C@@H]2C=CC(C(C)=O)=CN2[C@@H](C(N)=O)[C@@H]1c1ccsc1,-10,-0.2,-6,-2,-5,26*,
CN1CC=C2C(C#N)=C(N)C(C#N)(C#N)C(c3ccncc3)C2C1 (centres undefined),2,-1.2,-21,1,2,78*,M1 ag confirm=242*;M4 agonist ctr=212*
CC(=NCCCN1CCCCC1)c1c(O)n(Cc2ccccc2)c(=O)[nH]c1=O,-4,-0.92,13,0,13,-0.84,
CC(C)N1CCC2(CC1)NC(CO)(CO)CO2,-15,-1.4,-4,0,20,-0.62,
Cc1cc(C)n(CCOC(=O)C2C(C=C(Cl)Cl)C2(C)C)n1 (centres undefined),0,-0.91,-4,0,3,0.063,
Cn1c(O)c(C=NC2CC(C)(C)NC(C)(C)C2)c(=O)n(C)c1=O,-4,-0.34,-3,-1,-4,0.54,
O=S1(=O)CC2(N3CCOCC3)CCCCC21 (centres undefined),-2,0.36,-26,-1,-7,-0.33,
O=C(c1cc(-c2cccnc2)nc2ccccc12)N1CCC2(CC1)OCCO2,2,-0.14,-5,-1,-2,0.68,
O=c1cccc2n1CC1CC2CN(c2ncnc3c2cnn3-c2ccc(Cl)cc2)C1 (centres undefined),6,0.25,x,x,-10,-3.6*,
O=C(C1CCCO1)N1CCC2(CC1)OCCO2 (centres undefined),-3,0.22,-8,0,-16,2.1,
CCOC(=O)C1=C(N)Oc2c(c(=O)oc3ccccc23)C12C(=O)N(C)c1ccccc12 (centres undefined),-6,0.037,0,0,-11,-1.5,
C[C@H]1CCC[C@@H](O)CCC/C=C/c2cc(O)cc(O)c2C(=O)O1,23,0.21,x,x,14,-0.05,
Nc1c(C(=O)NCc2ccco2)c2nc3ccccc3nc2n1CCN1CCCCC1,-12,0.89,-123,11*,-25,1.5,
O=c1cccc2n1CC1CC2CN(C(c2cccc(F)c2)c2sc3ncnn3c2O)C1 (centres undefined),-2,0.21,-23,0,3,0.66,
CCCc1[nH]nc2c1C1(C(=O)N(CC(N)=O)c3ccccc31)C(C(=O)OC)=C(N)O2 (centres undefined),6,2.3*,-9,0,2,1.8,
CN1CCC(N2CC3CC(C2)c2cccc(=O)n2C3)CC1 (centres undefined),-2,-0.34,x,1,7,-1.1,
CC12CN3CCN(CC(C3)C1O)C2 (centres undefined),-7,-0.13,-1,-1,-18,-0.87,
CCCCn1c(O)c(C(CC)=NCc2ccc3c(c2)OCO3)c(=O)[nH]c1=O,-8,-0.8,11,0,3,4.3*,M1 ag confirm=5.3;M4 agonist ctr=-24
O=P(OCC(F)(F)C(F)F)(N1CCCCC1)N1CCCCC1,11,0.84,13,-1,-21,-0.11,
CC(C)CC12CN3CCN(CC(C3)C1O)C2 (centres undefined),-11,1.4*,-16,0,-17,1.1,
O=C1c2ccccc2C(=O)N1Cc1nc2ccccc2c(=O)n1-c1ccc(Br)cn1,2,1.2,14,0,-11,-0.7,
CCn1nc(-c2ccccc2)nc2c(=O)n(C)c(=O)nc1-2,-95,-0.41,73*,-2,-93,25*,M1 ag confirm=187*;M4 agonist ctr=u
COc1ccc(P2(=O)Nc3ccccc3N2)cc1,-6,-0.3,-2,1,-20,8.4*,M1 ag confirm=154*;M4 agonist ctr=163*
Nc1ccccc1N=Cc1c(O)n(CCC2=CCCCC2)c(=O)[nH]c1=O,78*,-0.27,-2,0,44,-0.012,
SMILES,SF1 activator,M1 antagonist,S1P1 ag pot,S1P3 agonist,RORa activator,M1 agonist,others
COc1ccc(-n2c(O)c(C(C)=NCCN3CCNCC3)c(=O)[nH]c2=O)cc1,-7,x,-8,-1,-2,x,
Cc1ccc(C(=O)C2CN3CCC2CC3)cc1 (centres undefined),-10,-2.5,-7,-1,-6,12*,M1 ag confirm=-18;M4 agonist ctr=u
Nc1ccccc1C(=O)c1ccccc1,0,0.16,0,-1,5,0.13,
O=S1(=O)CC2(N3CCOCC3)CCCCCCC21 (centres undefined),26,0.45,x,x,7,2.9*,M1 ag confirm=-12;M4 agonist ctr=-39
CNCC(O)c1cccc(OC(=O)c2ccccc2C)c1 (centres undefined),18,0.58,-3,-1,-14,-3.3*,M1 ag confirm=-14;M4 agonist ctr=u
O=C(c1cc(-c2cccnc2)nc2ccc(Cl)cc12)N1CCC2(CC1)OCCO2,0,-1.1,-20,0,6,2.8*,M1 ag confirm=-35*;M4 agonist ctr=-90
Nc1c(C(=O)NC2CCCC2)c2nc3ccccc3nc2n1CC1CCCO1 (centres undefined),2,0.72,-112,8.2*,-2,-0.053,
CC(C)OCCCNC(=O)c1c(N)n(Cc2cccs2)c2nc3ccccc3nc12,18,-2.8,-244,12*,1,-0.47,
O=C(C1CC(c2ccc(Cl)c(Cl)c2)=NO1)N1CCC2(CC1)OCCO2 (centres undefined),30,-2,-10,0,73*,0.0069,
Cc1nc2ccccc2c(=O)n1-c1ccccn1,9,-0.12,-18,-1,12,0.34,
COc1cccc(-n2c(O)c(C=NCCN3CCOCC3)c(=O)[nH]c2=O)c1,10,-0.077,-2,3,15,-1,
CN1C(=O)C(Cc2ccc3c(c2)OCO3)C(=O)N(C)C1=O,-3,0.32,-14,0,-31,0.37,
CCCC(=O)OCC[N+](C)(C)C,-4,-7.7*,21,-4,-12,40*,M1 ag confirm=378*;M4 agonist ctr=7.3
c1ccc2c(NC3=NCCS3)cccc2c1,22,-0.52,-22,0,-18,-0.003,
COc1cccc(C2=NOC(C(=O)N3CCC4(CC3)OCCO4)C2)c1 (centres undefined),56*,-0.041,20,0,26,0.36,
CCOC(=O)c1ccc(NC(=O)c2c(O)[nH]c(=O)[nH]c2=O)cc1,7,0.27,5,0,12,86*,
